According to ChEMBL document CHEMBL1132324, “Structure-activity relationships in 1,4-benzodioxan-related compounds. 6. Role of the dioxane unit on selectivity for alpha(1)-adrenoreceptor subtypes” (J Med Chem, 1999):

Columns and labels:
[1] = biological target: T1, Alpha-1A adrenergic receptor (Rattus norvegicus) (UniProt P43140); assay: Antagonist affinity was expressed as apparent pKb at Alpha-1A adrenergic receptor on isolated rat prostatic vas deferens (alpha1A).; format: functional, tissue-based
T1 sequence (whole entry): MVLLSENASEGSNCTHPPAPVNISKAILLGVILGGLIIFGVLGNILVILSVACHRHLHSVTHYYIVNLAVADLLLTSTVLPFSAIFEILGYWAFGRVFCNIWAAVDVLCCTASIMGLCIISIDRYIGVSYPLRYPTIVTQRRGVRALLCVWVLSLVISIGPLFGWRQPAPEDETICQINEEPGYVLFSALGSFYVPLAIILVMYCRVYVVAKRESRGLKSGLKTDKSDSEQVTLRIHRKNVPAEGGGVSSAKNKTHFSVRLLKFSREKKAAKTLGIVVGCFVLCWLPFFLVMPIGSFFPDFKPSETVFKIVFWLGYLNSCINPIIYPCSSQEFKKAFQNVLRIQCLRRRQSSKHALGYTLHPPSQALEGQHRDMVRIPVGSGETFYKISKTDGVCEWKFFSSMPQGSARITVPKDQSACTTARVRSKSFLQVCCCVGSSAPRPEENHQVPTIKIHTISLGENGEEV
In short: (§1)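 Rat prostatic vas deferens in Tyrode with 0.1 μM cocaine. Equilibrated 60 min, primed twice with 10 μM noradrenaline, then a control cumulative (–)-noradrenaline curve recorded isometrically. Antagonist equilibrated 30 min before a repeat curve. Apparent pKb = log(DR−1) − log[B], with DR as the ratio of agonist EC50 with/without antagonist. 2–3 antagonist concentrations, each tested four times.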

[2] = biological target: T2, Alpha-1D adrenergic receptor (Rattus norvegicus) (UniProt P23944); assay: Antagonist affinity was expressed as apparent pKb at Alpha-1D adrenergic receptor on isolated rat thoracic aorta (Alpha-1D); format: functional, tissue-based
T2 sequence (whole entry): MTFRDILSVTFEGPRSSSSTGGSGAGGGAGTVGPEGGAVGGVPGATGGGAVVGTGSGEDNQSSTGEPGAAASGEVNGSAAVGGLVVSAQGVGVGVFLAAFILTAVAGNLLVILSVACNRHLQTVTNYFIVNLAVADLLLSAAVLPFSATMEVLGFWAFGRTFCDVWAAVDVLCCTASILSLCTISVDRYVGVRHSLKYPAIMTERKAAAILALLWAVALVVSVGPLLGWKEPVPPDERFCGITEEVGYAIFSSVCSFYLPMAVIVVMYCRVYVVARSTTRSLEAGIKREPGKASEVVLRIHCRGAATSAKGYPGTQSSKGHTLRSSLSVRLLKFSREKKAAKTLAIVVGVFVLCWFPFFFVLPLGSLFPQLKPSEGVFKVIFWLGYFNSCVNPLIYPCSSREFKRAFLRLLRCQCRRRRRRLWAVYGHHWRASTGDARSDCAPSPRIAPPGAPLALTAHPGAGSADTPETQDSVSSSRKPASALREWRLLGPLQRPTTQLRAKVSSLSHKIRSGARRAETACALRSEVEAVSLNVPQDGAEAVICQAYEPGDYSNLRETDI
In short: (§2)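 Helicoidal strips of rat thoracic aorta at 1 g tension, with 0.1 μM cocaine and 1 μM propranolol. After ≥1 h equilibration, cumulative (–)-noradrenaline curves at 30-min intervals; the third served as control. Antagonist equilibrated 30 min before the fourth curve. Apparent pKb from log(DR−1) − log[B], 2–3 antagonist concentrations, each tested four times.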

[3] = tested on: Alpha-1B adrenergic receptor (Cavia porcellus); assay: Antagonist affinity was expressed as apparent pKb at Alpha-1B adrenergic receptor on isolated Guinea pig spleen (Alpha-1B)
[4] = biological target: T3, Alpha-1B adrenergic receptor (Homo sapiens) (UniProt P35368); assay: The binding affinity was evaluated on cloned human alpha-1B adrenergic receptor expressed in chinese hamster ovary(CHO) cells by using [3H]prazosin as radioligand.; format: cell-based
T3 sequence (whole entry): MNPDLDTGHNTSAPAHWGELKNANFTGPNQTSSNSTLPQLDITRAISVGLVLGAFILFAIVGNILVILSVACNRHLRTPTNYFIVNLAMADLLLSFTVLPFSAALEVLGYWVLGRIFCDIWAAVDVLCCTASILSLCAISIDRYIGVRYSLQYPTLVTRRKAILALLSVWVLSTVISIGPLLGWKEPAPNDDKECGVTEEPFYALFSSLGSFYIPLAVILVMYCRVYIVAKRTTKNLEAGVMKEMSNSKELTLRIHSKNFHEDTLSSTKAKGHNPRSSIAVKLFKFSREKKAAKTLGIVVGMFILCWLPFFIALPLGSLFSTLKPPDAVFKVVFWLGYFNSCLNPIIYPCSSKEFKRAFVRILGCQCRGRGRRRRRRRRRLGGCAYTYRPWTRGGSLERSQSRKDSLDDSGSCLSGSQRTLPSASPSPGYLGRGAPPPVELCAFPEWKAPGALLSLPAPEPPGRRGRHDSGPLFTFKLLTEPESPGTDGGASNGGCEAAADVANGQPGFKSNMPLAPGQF
In short: (§3)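 Membranes (30 μg protein) from CHO cells stably expressing each human α1 subtype, in 50 mM Tris-HCl pH 7.4. Incubated with 0.1–0.4 nM [3H]prazosin for 30 min at 25 °C, competitor 1 pM–10 μM. Nonspecific binding with 10 μM phentolamine. Ki by Cheng-Prusoff. 2–3 experiments in triplicate.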

[5] = biological target: T4, Alpha-1D adrenergic receptor (Homo sapiens) (UniProt P25100); assay: The binding affinity was evaluated on cloned human alpha-1D adrenergic receptor expressed in chinese hamster ovary(CHO) cells by using [3H]prazosin as radioligand.; format: cell-based; in short: as §3
T4 sequence (whole entry): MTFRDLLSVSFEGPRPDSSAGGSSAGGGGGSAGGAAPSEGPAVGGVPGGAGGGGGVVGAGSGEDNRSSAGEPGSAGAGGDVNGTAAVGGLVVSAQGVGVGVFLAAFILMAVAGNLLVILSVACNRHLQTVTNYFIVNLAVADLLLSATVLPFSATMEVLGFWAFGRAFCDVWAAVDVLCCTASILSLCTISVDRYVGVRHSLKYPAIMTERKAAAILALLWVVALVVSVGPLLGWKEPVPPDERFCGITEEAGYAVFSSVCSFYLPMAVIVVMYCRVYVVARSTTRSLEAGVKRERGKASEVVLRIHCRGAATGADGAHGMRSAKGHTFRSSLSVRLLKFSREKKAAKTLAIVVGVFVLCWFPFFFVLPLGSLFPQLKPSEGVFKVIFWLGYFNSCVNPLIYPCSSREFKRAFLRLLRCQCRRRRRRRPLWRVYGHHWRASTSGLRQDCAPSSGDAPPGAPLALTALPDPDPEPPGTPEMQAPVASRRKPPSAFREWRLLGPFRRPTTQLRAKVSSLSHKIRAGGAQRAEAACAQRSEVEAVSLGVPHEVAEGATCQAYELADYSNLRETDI

[6] = biological target: T1, Alpha-1A adrenergic receptor (Rattus norvegicus); assay: Antagonist affinity was expressed as apparent pKb at alpha-1 adrenoceptors on isolated rat prostatic vas deferens (Alpha-1A adrenergic receptor).; format: functional, tissue-based; in short: as §1
[7] = biological target: T2, Alpha-1D adrenergic receptor (Rattus norvegicus); assay: Antagonist affinity was expressed as apparent pKb at alpha-1D adrenergic receptor on isolated rat thoracic aorta (Alpha-1D adrenergic receptor); format: functional, tissue-based; in short: as §2
[8] = tested on: Alpha-1B adrenergic receptor (Cavia porcellus); assay: Antagonist affinity was expressed as apparent pKb at alpha-1B adrenergic receptor on isolated Guinea pig spleen (Alpha-1B adrenergic receptor)

pKb [1] | pKb [2] | pKb [3] | pKi [4] | pKi [5] | pKb [6] | pKb [7] | pKb [8] | SMILES
8.39 | 9.37 | 7.87 | – | – | – | – | – | COc1cccc(OC)c1OCCNCCOc1ccccc1OCc1ccccc1
7.36 | 7.46 | 5.54 | – | – | – | – | – | COc1cccc(OC)c1OCCNCC1Oc2ccccc2CC1c1ccccc1 (stereo in doubt; 7)
– | – | – | 6.84 | 7.93 | 7.88 | 6.98 | 6.05 | COc1cccc(OC)c1OCCNCC1C(=O)c2ccccc2OC1c1ccccc1 (stereo unspecified)
